Assay results published in PMC5060091 (ChemMedChem, 2016).
Where “and” joins values, the source holds several entries; their conditions need not be identical. Identical values can stand only once. Like-named read-outs stand apart in the source and are kept apart here.

Assays:
[1] = tested on: Candida albicans ATCC 10231; assay: MIC, broth dilution, strain A; format: cell-based; conditions: Candida albicans
Method in brief: (§1)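 Broth dilution MIC assay on the Candida panel: C. albicans strains A–G, C. glabrata (H), C. krusei (I) and C. parapsilosis (J). Test compounds were delivered in DMSO, with DMSO kept below 1% in the assay. The MIC is reported in µg/mL, with µM in parentheses. Reference antifungals (a polyene and four azoles) were run alongside.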

C. albicans ATCC 64124 = assay: MIC, broth dilution, strain B; format: cell-based, Candida albicans; conditions: Candida albicans
Method in brief: as §1

[2] = tested on: C. albicans ATCC MYA-2876(S); assay: MIC, broth dilution, strain C; format: cell-based, Candida albicans; conditions: Candida albicans
Method in brief: as §1

[3] = tested on: C. albicans ATCC 90819(R); assay: MIC, broth dilution, strain D; format: cell-based, Candida albicans; conditions: Candida albicans
Method in brief: as §1

[4] = tested on: C. albicans ATCC MYA-2310(S); assay: MIC, broth dilution, strain E; format: cell-based, Candida albicans; conditions: Candida albicans
Method in brief: as §1

[5] = tested on: C. albicans ATCC MYA-1237(R); assay: MIC, broth dilution, strain F; format: cell-based, Candida albicans; conditions: Candida albicans
Method in brief: as §1

[6] = tested on: C. albicans ATCC MYA-1003(R); assay: MIC, broth dilution, strain G; format: cell-based, Candida albicans; conditions: Candida albicans
Method in brief: as §1

[7] = tested on: Aspergillus flavus ATCC MYA-3631; assay: MIC, broth dilution, strain K; format: cell-based; conditions: Aspergillus flavus
[8] = tested on: Aspergillus nidulans ATCC 38163; assay: MIC, broth dilution, strain L; format: cell-based; conditions: Aspergillus nidulans
[9] = tested on: Aspergillus terreus ATCC MYA-3633; assay: MIC, broth dilution, strain M; format: cell-based; conditions: Aspergillus terreus
[10] = tested on: C. albicans ATCC 64124 (strain B); assay: Time-kill assay; format: cell-based, Candida albicans
[11] = Mammalian cytotoxicity, resazurin assay, HEK293; format: cell-based; conditions: human, HEK293 cells
[12] = tested on: C. albicans ATCC 10231 (strain A); assay: ROS induction assay; format: cell-based, Candida albicans; conditions: 1× and 2× MIC, 1-h treatment; H2O2 1 mM
Method in brief: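 C. albicans ATCC 10231 cells were incubated 1 h at 37 °C with test compound at 1× or 2× MIC, with no drug (negative control), or with 1 mM H₂O₂ (positive control). DCFH-DA (40 µg/mL) was then added. ROS were detected and imaged by fluorescence microscopy.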

[13] = tested on: murine red blood cells (mRBCs); conditions: data previously presented; cited from earlier work
[14] = read-out: MIC (MIC-0) in µM (parentheses)

- MIC ([1]; ATCC10231, read-out: MIC (MIC-0)): 12.5 µg/mL
- MIC ([1]; ATCC10231, read-out: MIC (MIC-0) in µM (parentheses)): 45.6 µM
- MIC (C. albicans ATCC 64124; ATCC64124, read-out: MIC (MIC-0)): 12.5 µg/mL
- MIC (C. albicans ATCC 64124; ATCC64124, read-out: MIC (MIC-0) in µM (parentheses)): 45.6 µM
- MIC ([2]; read-out: MIC (MIC-0)): 12.5 µg/mL
- MIC [2, 14]: 45.6 µM
- MIC ([3]; ATCC90819, read-out: MIC (MIC-0)): 1.56 µg/mL
- MIC ([3]; ATCC90819, read-out: MIC (MIC-0) in µM (parentheses)): 5.69 µM
- MIC ([4]; read-out: MIC (MIC-0)): 3.13 µg/mL
- MIC [4, 14]: 11.4 µM
- MIC ([5]; read-out: MIC (MIC-0)): > 12.5 µg/mL
- MIC [5, 14]: > 45.6 µM
- MIC ([6]; read-out: MIC (MIC-0)): 12.5 µg/mL
- MIC [6, 14]: 45.6 µM
- MIC ([7]; read-out: MIC (MIC-0)): 6.25 µg/mL
- MIC [7, 14]: 22.8 µM
- MIC ([8]; ATCC38163, read-out: MIC (MIC-0)): 1.56 µg/mL
- MIC ([8]; ATCC38163, read-out: MIC (MIC-0) in µM (parentheses)): 5.69 µM
- MIC ([9]; read-out: MIC (MIC-0)): 1.56 µg/mL
- MIC [9, 14]: 5.69 µM
SMILES: O=c1c2ccccc2[se]n1-c1ccccc1 [Compound 1, ebselen]
- time of complete fungal cell death ([10]; 1× MIC (12.5 µg/mL)): 6 h
- time-kill effect ([10]; 1× MIC (1 12.5, 2a 12.5, 3a 0.39, AmB 3.9 µg/mL)): fungicidal
- time from which completely fungicidal ([10]; 2× MIC): 3 h
- time-kill effect ([10]; 2× MIC (1 25, 2a 25, 3a 0.78, AmB 7.8 µg/mL)): completely fungicidal
- fungicidal concentration ([10]; time-kill curves): 12.5 µg/mL and 45.6 µM
- IC50 [11]: > 10 µg/mL and > 36.5 µM
- ROS induction (DCFH-DA fluorescence) [12]: highly fluorescent
- concentration until which no significant hemolytic activity was shown [13]: 15.6 µg/mL and 56.9 µM
